KCNQ1 block: inhibitors of human KCNQ1 potassium channel. CHO-K1 KCNQ1, FluxOR thallium flux fluorescence; active compounds read high. B-score at 10 µM. 310,000 compounds, 1.3% hits. AID 2642;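 active = compounds whose thallium flux B-score, printed positive for inhibition, exceeds three library SD while starting fluorescence stays within three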;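 also: channel opened by potassium depolarization with thallium stimulus after 20 min compound exposure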
KCNK9 block: human KCNK9 channel inhibition. Q9NPC2. HEK293 KCNK9, FluxOR thallium flux fluorescence; active compounds read low. B-score at 10 µM. 310,000 compounds, 1.2% hits. AID 488922;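 active = ratio B-score over 3 SD below the library mean, with starting fluorescence within 5 SD of its mean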;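 also: negative B-score means less thallium flux so channel inhibition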
Target sequence (Q9NPC2 whole entry, looked up): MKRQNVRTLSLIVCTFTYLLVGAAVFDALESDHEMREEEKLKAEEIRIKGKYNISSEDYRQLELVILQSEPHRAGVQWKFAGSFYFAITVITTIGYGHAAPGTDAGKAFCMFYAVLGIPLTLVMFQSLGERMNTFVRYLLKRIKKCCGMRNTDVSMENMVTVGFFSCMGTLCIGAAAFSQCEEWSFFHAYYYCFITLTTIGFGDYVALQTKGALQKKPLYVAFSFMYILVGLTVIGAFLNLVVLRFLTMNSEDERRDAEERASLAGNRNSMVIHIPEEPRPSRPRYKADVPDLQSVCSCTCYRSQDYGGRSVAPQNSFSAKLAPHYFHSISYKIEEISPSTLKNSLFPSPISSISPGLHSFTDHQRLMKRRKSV
KCNQ1 pot: potentiates or activates the human KCNQ1 potassium channel | P51787 | CHO-K1 KCNQ1, thallium flux FluxOR fluorescence; active compounds read high | B-score at 10 µM | 310,000 compounds, 0.35% hits;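 active = fluorescence ratio B-score, a plate-corrected score, at least three library SD, with initial intensity B-score within 5 SD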
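Material: CHO-K1 cells stably expressing KCNQ1. Medium: assay buffer for compound exposure, DMSO matched across wells. Reagent: K+/Tl+ depolarizing stimulus. Compound dosing: single-concentration screen. Times: 37 °C overnight plating, 90-min dark dye load, 20-min compound pretreatment. Technique: FluxOR Tl+ flux fluorescence.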
KCNK3 inh: human KCNK3 channel inhibition, primary screen; AID 602410; B-score at 10 µM; CHO-KCNK3 thallium flux, FluxOR fluorescence; active compounds read low; 340,000 compounds, 0.84% hits;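 active = B-score under library mean minus 4 SD, starting fluorescence ratio at most library mean plus 5 SD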;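 also: more negative B-score means stronger inhibition of thallium flux through KCNK3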
Kir21 block: Kir2.1 (mouse) channel inhibition | P35561 | HEK293-Kir2.1, FluxOR thallium flux fluorescence; active compounds read low | B-score at 10 µM | 310,000 compounds, 0.85% hits;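 active = fluorescence ratio B-score at or below minus 3 SD of library scores, with starting-brightness B-score within 2 SD, cut at about -4.2 in these data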;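 also: channel flux triggered by added potassium and thallium sulfate stimulus; B-score of peak minus minimum fluorescence over baseline after thallium stimulus; more negative B-score means stronger Kir2.1 block with less thallium influx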
hERG rescue: hERG (human) protection from proarrhythmic block. Q12809. CHO-hERG, FluxOR thallium flux, dofetilide IC70 present. activation (rescue from dofetilide block), less the hit threshold, % at 10 µM. 310,000 compounds, 0.51% hits. AID 1511;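 active = activation above the mean of controls blocked by dofetilide plus 5 SD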;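 also: thallium influx through hERG after potassium depolarization seen as dye fluorescence rise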
KCNK9 inh conf: human KCNK9 inhibitor confirmation; HEK293 KCNK9 cells, FluxOR thallium flux fluorescence; shares compounds with KCNK9 block; inhibition, % at 10 µM; 4,900 compounds, 43% hits;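 active = thallium signal inhibited by more than 5 SD of the compound-free buffer control wells, on both duplicate plates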;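 also: 0% = assay buffer control wells without compound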
Kir21 sel: selectivity of KCNK9 modulators against mouse Kir2.1. shares compounds with KCNK9 block. Kir2.1 cells, FluxOR thallium flux fluorescence. inhibition, % at 10 µM. 4,900 compounds, 4% hits. AID 492993;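 active = thallium signal drop more than 5 SD beyond the mean of the no-compound control wells, seen in both duplicate plates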;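 also: signal is fluorescence rise after thallium addition divided by baseline fluorescence; plate controls were assay buffer only for no effect and full block by chlorpromazine control for full effect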
KCNK9 uninduced: non-induced cell nonspecific activity of KCNK9 modulators. AID 492997. non-induced KCNK9-HEK293, FluxOR thallium flux. inhibition, % at 10 µM. shares compounds with KCNK9 block. 4,900 compounds, 40% hits;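 active = thallium signal drop beyond 5 SD of the untreated control mean, on both duplicate plates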;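 also: plate controls were buffer only IC0 wells for no effect and SID17386958 at its maximal inhibitory level for full effect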
An asterisk follows results filed as active; i = inactive; · = no result shown. Compounds with a hit are over-represented: about 3.7% of the library has one in this group of screens.

SMILES	KCNQ1 block	KCNK9 block	KCNQ1 pot	KCNK3 inh	Kir21 block	hERG rescue	KCNK9 inh conf	Kir21 sel	KCNK9 uninduced
Cc1cccc(NC(=O)C2(c3ccc([N+](=O)[O-])cc3)CCCC2)c1	6*	i	i	i	-2.6	-8.4	i	i	i
Cc1c(C)c(C)c(C(=O)c2ccc(NC(=O)c3ccccc3C(=O)O)cc2)c(C)c1C	i	i	i	i	1.34	-11.7	i	i	i
Cc1ccc(C)c(NC(=O)C2CCN(C(=O)c3cccs3)CC2)c1	i	i	i	i	-1.46	-11.9	·	·	·
O=C(c1ccc2c(c1)OCO2)C1CCCN(C(=O)c2cnn(Cc3ccccc3)c2)C1 (stereo not given)	i	i	i	i	-0.76	-13.5	i	i	i
Cc1cc(C)c(S(=O)(=O)c2ccccc2C)c(N(C)C)n1	i	i	i	i	-1.9	-6.2	·	·	·
Cc1cc(C2N=C(N)Nc3nc4ccccc4n32)c(C)n1-c1ccccc1Cl (stereo not given)	i	-8.69*	i	i	-0.19	-11.4	52.0%*	i	39.0%*
O=C(c1ccc2c(c1)OCO2)C1CCCN(Cc2ccc3cccc(F)c3n2)C1 (stereo not given)	i	i	i	i	-1.93	-17.0	i	i	i
CCCCCCCCN1[C@@H](CC(=O)OC)c2cc(C(F)(F)F)ccc2S1(=O)=O	i	i	i	i	2.18	-10.2	i	i	i
O=C(NCC1CCCO1)c1csc(Nc2cccc3ccccc23)n1 (stereo not given)	i	-9.19*	i	i	2.29	-7.2	42.0%*	i	i
Clc1ccc(CSc2snnc2-c2ccccc2)c(Cl)c1	7*	i	i	i	-2.04	-17.4	i	i	25.0%*
Cc1ccc(SCc2cc(=O)[nH]c(Nc3nc(C)c4ccccc4n3)n2)cc1	i	i	i	i	-0.67	-5.8	i	i	i
CC(=O)c1c(C)[nH]c(C(=O)COC(=O)CN(C)S(=O)(=O)c2ccc(Cl)cc2)c1C	i	i	i	i	0.4	-11.2	·	·	·
CC(C)c1ccc(C2C3=C(COC3=O)Nc3cc4c(cc32)OCO4)cc1 (stereo not given)	i	-9.43*	i	i	1.13	-16.8	i	i	i
COc1cc(C)ccc1OCCOCCOc1c(C)cc(C)cc1Br	i	i	i	i	0.01	-10.9	i	i	i
CCN(CC)C(=O)CSc1nc2ccccc2c(=O)n1CC	i	i	i	i	0.52	-9.7	·	·	·
CC1Cc2ccccc2N1C(=O)c1cc2sccc2n1Cc1ccc(F)cc1 (stereo not given)	8*	-9.82*	i	i	0.68	-10.6	37.0%*	i	23.0%*
N=c1n(CC(=O)c2ccc(Br)s2)c2ccccc2n1Cc1ccccc1	i	-10.4*	i	i	0.03	-20.6	51.5%*	i	30.5%*
Cc1cc(C)n(CC(O)CN2c3ccccc3Sc3ccccc32)n1 (stereo not given)	6*	i	i	i	-3.86	-11.2	i	i	i
CCn1c(C)nc2cc(C(=O)NNC(=S)Nc3ccc(OC)cc3)ccc21	i	i	i	i	-0.9	-6.8	·	·	·
Cc1ccc(NC(=O)CCn2c(=O)c3cccn3c3ccccc32)cc1C	i	i	i	i	0.18	-6.8	·	·	·
CCn1c(C(=O)N2CCc3ccccc3C2)cc2sccc21	i	i	i	i	-0.23	-10.7	i	i	i
O=C(CNC(=O)c1ccccc1F)OC(C(=O)Nc1cc(C(F)(F)F)ccc1Cl)c1ccccc1 (stereo not given)	i	-11.1*	i	i	1.54	-9.5	i	i	32.0%*
CSc1ccc(C(=O)C2CCCN(C(=O)c3cc(C)n(C)n3)C2)cc1 (stereo not given)	i	i	i	i	-0.22	-6.0	i	i	i

From PubChem BioAssay
